ChEMBL document CHEMBL3526008, “Identification of amiodarone metabolites in human bile by ultraperformance liquid chromatography/quadrupole time-of-flight mass spectrometry” (Drug Metab Dispos, 2011)

Assays:
[1] = Drug level in arrhythmia patient bile treated with amiodarone at 200 mg/day, po for 7 days by UPLC-Q/TOF mass spectrometry; assay type: ADME, organism-based; conditions: human, in vivo, 168 h
How it was run: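 Three arrhythmia patients (66-89 y, 1 male, 2 female) with T-tube drainage after hepatobiliary surgery. Bile collected from T-tube at 1-h intervals (about 10 ml) over 24 h, stored at -20°C. Glucuronides hydrolysed with β-glucuronidase in 1 M citrate pH 5.0, 37°C, 16 h. Profiled by UPLC-Q/TOF on HSS T3 column, formic acid/acetonitrile gradient, ES+, m/z 80–1000.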

[2] = Retention time of the compound by UPLC-Q/TOF mass spectrometry; assay type: physicochemical
How it was run: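 UPLC on HSS T3 column (1.8 μm, 2.1 × 100 mm). Mobile phase 0.05% formic acid in water and in acetonitrile. Q/TOF detection in ES+ with leucine enkephalin lock mass.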

[3] = tested on: Liver microsome; experiment: Drug level in human liver microsomes assessed as compound formation treated with 50 uM amiodarone for 60 mins by UPLC-Q/TOF mass spectrometry in presence of NADPH; assay type: ADME; conditions: 1 h
How it was run: (§1)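 Pooled human liver microsomes at 1.0 mg/ml protein in 100 mM potassium phosphate pH 7.4, 37°C. Amiodarone 50 μM (DMSO 0.1% final). 3 min preincubation, then started with 2.0 mM NADPH. Stopped at 60 min with equal volume of ice-cold acetonitrile. Controls lacked NADPH or substrate. Duplicates. Analysed by UPLC-Q/TOF MS.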

[4] = Drug level in human liver S9 fraction assessed as compound formation treated with 50 uM amiodarone for 60 mins by UPLC-Q/TOF mass spectrometry in presence of NADPH; assay type: ADME, subcellular; conditions: s9, 1 h
How it was run: as §1, with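 “S9” for “microsomes”, “2.0” for “1.0”, “Quenched” for “Stopped”, “Read-out” for “Analysed”, “MS and UPLC-UV.” for “MS.”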

[5] = Drug level in human liver S9 fraction assessed as compound formation treated with 50 uM amiodarone for 60 mins by LC-UV analysis in presence of NADPH; assay type: ADME, subcellular; conditions: s9, 1 h
How it was run: as §1, with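 “S9” for “microsomes”, “2.0” for “1.0”, “Quenched” for “Stopped”, “Read-out” for “Analysed”, “MS and UPLC-UV.” for “MS.”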

[6] = Drug level in human liver S9 fraction assessed as alcohol dehydrogenase-mediated compound formation treated with 50 uM amiodarone for 60 mins by UPLC-Q/TOF mass spectrometry in presence of NADPH; assay type: ADME, subcellular; conditions: s9, 1 h
How it was run: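 Human liver S9 (2.0 mg/ml) in 100 mM potassium phosphate pH 7.4 at 37°C. Preincubated 10 min with or without 5 μM 4-methylpyrazole (final), then 50 μM amiodarone added. Incubated 60 min with 2.0 mM NADPH. Carboxylic acid metabolite compared by LC/MS between incubations with and without 4-MP. Duplicates.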

Retention_time [2] [min] | Drug metabolism [3] | Drug metabolism [4] | Drug metabolism [5] | Drug metabolism [6] | Compound | Drug metabolism [1]
15.5 | metabolite_detected | metabolite_detected | – | – | CCCCc1oc2cc(O)ccc2c1C(=O)c1cc(I)c(OCCN(CC)CC)c(I)c1 | metabolite_detected
16.3 | metabolite_detected | metabolite_detected | – | – | CCCCc1oc2ccccc2c1C(=O)c1cc(I)c(O)c(I)c1 | metabolite_detected
14.5 | metabolite_detected | metabolite_detected | – | – | CCN(CC)CCOc1c(I)cc(C(=O)c2c(CCC(C)O)oc3ccccc23)cc1I (stereo not drawn) | metabolite_detected
17 | metabolite_detected | metabolite_detected | metabolite_detected | – | CCCCc1oc2ccccc2c1C(=O)c1cc(I)c(OCCNCC)c(I)c1 [DESETHYLAMIODARONE] | metabolite_detected
14.3 | metabolite_detected | metabolite_detected | – | – | CCN(CC)CCOc1c(I)cc(C(=O)c2c(CCCCO)oc3ccccc23)cc1I | metabolite_detected
13.3 | – | metabolite_detected | – | – | CCN(CC)CCOc1ccc(C(=O)c2c(CCCC(=O)O)oc3ccccc23)cc1I | metabolite_detected
13.4 | – | metabolite_detected | – | – | CCNCCOc1c(I)cc(C(=O)c2c(CCCC(=O)O)oc3ccccc23)cc1I | metabolite_detected
16.2 | metabolite_detected | metabolite_detected | – | – | CCCCc1oc2ccccc2c1C(=O)c1ccc(OCCNCC)c(I)c1 | metabolite_detected
21.5 | metabolite_detected | metabolite_detected | – | – | CCCCc1oc2ccccc2c1C(=O)c1cc(I)c(OCCO)c(I)c1 | metabolite_detected
14.2 | – | – | – | metabolite_detected | CCN(CC)CCOc1c(I)cc(C(=O)c2c(CCCC(=O)O)oc3ccccc23)cc1I | metabolite_detected
